# Key:
# [1] = molecular target: Sterol 14-alpha demethylase (Trypanosoma cruzi (strain CL Brener)) (UniProt Q7Z1V1); assay: Binding affinity to Trypanosoma cruzi CYP51 by spectral ligand binding assay
# Procedure, shortened: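 Full-length Tulahuen T. cruzi CYP51 at ~1 μM in 20 mM K-phosphate pH 7.4, 200 mM NaCl, 0.1 mM EDTA, 25 °C, 5 cm path. Ligand is titrated 0.2–2.0 μM in 0.2 μM steps, with DMSO matched in the reference cuvette. The Soret red-shift difference spectra (peak-to-trough ΔA) are fit to a quadratic tight-binding equation, giving Ks and ΔAmax/Ks.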
# [2] = molecular target: Sterol 14-alpha demethylase (Trypanosoma cruzi (strain CL Brener)) (UniProt Q7Z1V1); assay: Inhibition of Trypanosoma cruzi CYP51 assessed as substrate conversion level using [3H]eburicol substrate at inhibitor/enzyme molar ratio of 2 after 1 hr by HPLC method; design: scale not given: the % may be the effect or the level left
# Procedure, shortened: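 Reconstituted full-length CYP51 (1 μM) with 2 μM CPR, 100 μM dilauroylphosphatidylcholine, and an isocitrate dehydrogenase/isocitrate system in 20 mM MOPS pH 7.4, 50 mM KCl, 5 mM MgCl₂, 10% glycerol. [³H]eburicol is final 50 μM; enzyme/substrate/inhibitor ratio is 1:50:2. After 5 min preincubation at 37 °C, 100 μM NADPH starts the 1 h reaction. Sterols are ethyl acetate-extracted and resolved by reverse-phase HPLC with radiodetection.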
# Trypanosoma cruzi [3] = assay: Antitrypanosomal activity against Trypanosoma cruzi Tulahuen trypomastigotes expressing green florescent protein infected in cardiomyocytes assessed as inhibition of parasite growth after 72 hrs by fluorescence microscopy; type: functional, organism-based
# Procedure, shortened: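 GFP-expressing T. cruzi Tulahuen 20A-clone trypomastigotes infect cardiomyocyte monolayers at 10 parasites per cell in DMEM + 10% FBS; unbound parasites are washed off. At 24 h, inhibitors (1–25 nM, in DMSO/phenol-red-free DMEM) are added and cultured 48 h, in triplicate. At 72 h, infection is read as fluorescence (RFU), or cells are fixed in paraformaldehyde and stained with DAPI/phalloidin for microscopy. Posaconazole is the control.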
# Trypanosoma cruzi [4] = assay: Antitrypanosomal activity against Trypanosoma cruzi Tulahuen trypomastigotes expressing green florescent protein infected in cardiomyocytes assessed as inhibition of parasite growth at 10 nM after 72 hrs by fluorescence microscopy; type: functional
# Sequence of Sterol 14-alpha demethylase (Trypanosoma cruzi (strain CL Brener)) (Q7Z1V1 whole entry, looked up): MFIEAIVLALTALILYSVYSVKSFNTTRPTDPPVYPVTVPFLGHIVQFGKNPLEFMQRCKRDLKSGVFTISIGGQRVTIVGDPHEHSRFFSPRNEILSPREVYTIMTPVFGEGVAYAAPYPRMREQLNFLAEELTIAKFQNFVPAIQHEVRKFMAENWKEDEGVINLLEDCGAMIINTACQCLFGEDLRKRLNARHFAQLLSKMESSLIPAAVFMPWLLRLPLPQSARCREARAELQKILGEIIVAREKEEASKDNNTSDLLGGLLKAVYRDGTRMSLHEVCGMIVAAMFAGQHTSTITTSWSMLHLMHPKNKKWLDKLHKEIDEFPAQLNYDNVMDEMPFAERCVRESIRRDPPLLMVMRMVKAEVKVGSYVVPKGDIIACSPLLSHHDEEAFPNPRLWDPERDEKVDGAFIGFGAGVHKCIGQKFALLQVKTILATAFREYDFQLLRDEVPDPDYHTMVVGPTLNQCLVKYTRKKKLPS
Compound,Ks [1],Activity [2],EC50 (Trypanosoma cruzi [3]),inhibition at 0.01 µM (Trypanosoma cruzi [4])
O=C(NCCCn1ccnc1)O[C@H](Cn1ccnc1)c1ccc(F)cc1,0.6 µM,93.9%,–,–
O=C(Nc1ccc(N2CCN(c3ccc(Cl)c(Cl)c3)CC2)cc1)O[C@@H](Cn1ccnc1)c1ccc(Cl)cc1Cl,–,0.8%,1.2 nM,83%
CC[C@@H]([C@H](C)O)n1ncn(-c2ccc(N3CCN(c4ccc(OC[C@@H]5CO[C@@](Cn6cncn6)(c6ccc(F)cc6F)C5)cc4)CC3)cc2)c1=O [POSACONAZOLE],–,–,5 nM,64%
O=C(Nc1ccc(Sc2ccc([N+](=O)[O-])cc2)cc1)O[C@@H](Cn1ccnc1)c1ccc(Cl)cc1,0.715 µM,52.5%,2.5 nM,62.5%
O=C(Nc1ccc(Sc2ccc([N+](=O)[O-])cc2)cc1)O[C@H](Cn1ccnc1)c1ccc(Cl)cc1,0.162 µM,12.5%,1.5 nM,70%
CC(C)c1ccc(NC(=O)O[C@@H](Cn2ccnc2)c2ccc(Cl)cc2)cc1,–,90%,22 nM,30.5%
CC(C)c1ccc(NC(=O)O[C@@H](Cn2ccnc2)c2ccc(F)cc2)cc1,0.083 µM,86.5%,20 nM,32.1%
CC(C)c1ccc(NC(=O)O[C@H](Cn2ccnc2)c2ccc(Cl)cc2)cc1,–,1.9%,1 nM,74.5%

# The next lines start with results.
Ks [1],Activity [2],Compound,EC50 (Trypanosoma cruzi [3]),inhibition at 0.01 µM (Trypanosoma cruzi [4])
0.087 µM,89.2%,O=C(NCCCn1ccnc1)O[C@@H](Cn1ccnc1)c1ccc(F)cc1,–,–
0.046 µM,0.7%,O=C(O[C@H](Cn1ccnc1)c1ccccc1)c1ccc(-c2ccccc2)cc1,1.2 nM,76.3%
–,3.8%,O=C(Nc1ccc(N2CCN(c3ccc(Cl)c(Cl)c3)CC2)cc1)O[C@H](Cn1ccnc1)c1ccc(Cl)cc1Cl,1.3 nM,73.5%
0.032 µM,8.5%,CC(C)c1ccc(NC(=O)O[C@H](Cn2ccnc2)c2ccc(F)cc2)cc1,5.5 nM,69.3%
0.087 µM,79.5%,O=C(O[C@@H](Cn1ccnc1)c1ccccc1)c1ccc(-c2ccccc2)cc1,15 nM,29.5%

# Source: ChEMBL document CHEMBL3351276, “Structural basis for rational design of inhibitors targeting Trypanosoma cruzi sterol 14α-demethylase: two regions of the enzyme molecule potentiate its inhibition” (J Med Chem, 2014)
